Not all results are given here.
HKDC1 act: increases human hexokinase HKDC1 activity; Q2TB90; recombinant HKDC1, G6PDH/diaphorase resazurin fluorescence; hits give low values; activity change, negative = activation, % at 20 µM; 0.056% of 340,000 active;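 active = activation of 40% or more at 20 µM, a change of -40% or lower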
Target sequence (Q2TB90 whole entry, looked up): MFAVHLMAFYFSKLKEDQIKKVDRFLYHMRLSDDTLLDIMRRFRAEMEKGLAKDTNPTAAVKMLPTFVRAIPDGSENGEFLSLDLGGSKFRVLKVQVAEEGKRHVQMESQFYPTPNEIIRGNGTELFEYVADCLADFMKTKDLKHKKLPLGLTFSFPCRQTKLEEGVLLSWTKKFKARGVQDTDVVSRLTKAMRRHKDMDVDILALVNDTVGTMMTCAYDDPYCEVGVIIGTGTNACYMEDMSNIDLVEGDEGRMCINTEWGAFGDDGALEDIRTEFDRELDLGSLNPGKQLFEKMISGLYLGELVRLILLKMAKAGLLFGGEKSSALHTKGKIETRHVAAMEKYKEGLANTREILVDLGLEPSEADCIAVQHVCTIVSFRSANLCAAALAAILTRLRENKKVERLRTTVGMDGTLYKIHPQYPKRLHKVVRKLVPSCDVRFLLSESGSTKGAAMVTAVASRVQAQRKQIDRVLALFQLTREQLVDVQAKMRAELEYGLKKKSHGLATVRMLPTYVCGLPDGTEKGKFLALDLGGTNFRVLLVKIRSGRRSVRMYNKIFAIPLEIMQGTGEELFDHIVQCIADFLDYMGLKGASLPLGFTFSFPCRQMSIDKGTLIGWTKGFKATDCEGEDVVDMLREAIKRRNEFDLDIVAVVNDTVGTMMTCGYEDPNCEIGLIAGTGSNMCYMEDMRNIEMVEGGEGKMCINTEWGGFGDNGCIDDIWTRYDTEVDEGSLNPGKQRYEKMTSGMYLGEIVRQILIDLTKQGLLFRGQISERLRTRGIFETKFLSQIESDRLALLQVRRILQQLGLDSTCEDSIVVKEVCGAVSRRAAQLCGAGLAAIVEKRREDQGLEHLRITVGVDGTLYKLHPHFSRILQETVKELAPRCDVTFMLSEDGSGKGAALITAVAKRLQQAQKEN
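system = in-house human HKDC1 enzyme, G6PDH and diaphorase coupling enzymes | amount = HKDC1 5 µg/mL | measured by = resorufin fluorescence from 100 µM resazurin, NADP 1 mM, Ex 525/Em 613 nm | times = enzyme reaction 90 min, room temperature, in dark | doses = single compound dose of 20 µM, 1% DMSO final | medium = Tris/MgCl2 buffer, pH 8.0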
An asterisk follows results filed as active.

SMILES	HKDC1 act
Cc1ccc(-n2c3nc(=O)[nH]c(=O)c-3cc3cc([N+](=O)[O-])ccc32)cc1	49
COC(=O)c1c(NC(C)=O)sc(Cc2ccccc2)c1C	-77*
CC1=NOC(=O)/C1=C\c1ccc(-c2cc(Cl)ccc2Cl)o1	57
Cc1cc(C2=NNC(=Nc3ccc(S(=O)(=O)N4CCOCC4)cc3)SC2)c(C)n1C	-73*
O=C(NNC(=S)Nc1ccc(Cl)c(Cl)c1)c1ccccn1	-57*
O=C(CCNC(=O)c1ccc([N+](=O)[O-])cc1)NCCC1=CCCCC1	35
CC1C/C(=C\c2cccnc2)C(=O)/C(=C/c2cccnc2)C1 (stereo not given)	40
COC(=O)c1ccccc1NC1=C/C(=N\S(=O)(=O)c2cccs2)c2ccccc2C1=O	39
NC(=O)C1CCN(C2=C(Cl)C(=O)c3ccccc3C2=O)CC1	47
COC1=CC(=O)c2c(ccc3ncnc(N)c23)C1=O	87
O=C(/C=C/c1cccc(Cl)c1)c1ccc([N+](=O)[O-])o1	61
COc1ccc(C2=CC3=C(Br)C(=O)C(C)(OC(=O)c4ccco4)C(=O)C3=CO2)cc1 (stereo not given)	42
O=C(Nc1ccc(Cl)c(Cl)c1)Nc1nnc(-c2ccncc2)s1	41
COCc1cc(C2C(C(=O)c3ccco3)=C(O)C(=O)N2CCOCCO)ccc1O (stereo not given)	35
Nc1nc(-c2cccc(Br)c2)cs1	-65*
O=C1C(=O)c2c(C(=O)c3ccccc3)coc2-c2ccccc21	51
CCC1C/C(=C\c2cccnc2)C(=O)/C(=C/c2cccnc2)C1 (stereo not given)	35
CC1(OC(=O)CCc2ccccc2)C(=O)C=C2C=C(c3ccc(C#N)cc3)N(Cc3ccccc3)C=C2C1=O (stereo not given)	36
S=C(NN=C(c1ccccc1)c1ccccn1)N(Cc1ccccn1)Cc1ccccn1	-46*
CCOP(=O)(c1ccc(N(C)C)cc1)C(O)c1ccc(OC)cc1 (stereo not given)	56
Cc1onc(-c2ccccc2)c1C(=O)NC(=S)NNC(=O)c1ccccc1O	-45*
CC(=O)n1cc(N(C(=O)CCl)c2ccc(Cl)cc2)c2ccccc21	58
CC(CCC(C)C(C)(C)C)[C@@H]1CC[C@H]2C3C[C@H](OS(O)(=S)=S)[C@H]4C[C@H](OS(O)(=S)=S)[C@@H](OS(O)(=S)=S)C[C@]4(C)[C@H]3CC[C@]12C (stereo not given in full) (tested in a mixture with another compound)	81
COc1cc2c(cc1OC)-c1cc(NCc3ccccn3)nc(=O)n1CC2	59
CCOC(=O)Cn1c2ccc(F)cc2c2nc(C)sc21	-62*
SMILES	HKDC1 act
Cc1ccc(NC2=C/C(=N\S(=O)(=O)c3cccs3)c3ccccc3C2=O)c(C)c1	40
Cc1sc(-c2ccccn2)nc1OC(=O)c1ccc(F)cc1F	-50*
CCCc1nc2c(c(=O)c3ccccc3n2C)c(=O)n1-c1ccc(F)cc1	51
O=C(O)c1[nH]c2ccccc2c1C(c1cc(Cl)cc([N+](=O)[O-])c1O)c1c(C(=O)O)[nH]c2ccccc12	38
COC(=O)CCC(=O)OC1(C)C(=O)C2=CN(Cc3ccc4c(c3)OCO4)C(c3ccc(OC)cc3)=CC2=C(Br)C1=O (stereo not given)	40
Cc1c(Cc2ccccc2)sc(NC(=O)Cc2ccccc2)c1C(N)=O	-52*
CC1(C)C(=O)Nc2ccccc2N1C(=O)COC(=O)c1cc(Cl)cc(Cl)c1	-41*
Cc1nc2c(c(=O)c3ccccc3n2C)c(=O)n1-c1ccccc1	51
CC1=NOC(=O)/C1=C\c1ccc(-c2ccc(Cl)cc2Cl)o1	54
Cc1ccc(C(=O)/C=C/c2cc(Br)cc(Br)c2O)o1	36
COc1ccccc1Nc1ccc2c(O)cc(S(=O)(=O)O)cc2c1	38
O=C1C=CC(=O)c2c(O)c(N3CCN(CCOCCO)CC3)c(Br)c(O)c21	46
COc1ccc2c(c1)C(=NNC(=O)c1ccccn1)c1cc(OC)ccc1-2	42
O=C(Nc1ccc(F)cc1)C(=O)c1c(O)[nH]c2ccc([N+](=O)[O-])cc12	42
CC(NNC(=S)N1CCN(c2ccccn2)CC1)c1nccc2ccccc12 (stereo not given)	-42*
CCCC(NC(=O)Cc1c(C)c2cc3c(C)c(C)oc3c(C)c2oc1=O)C(=O)N[C@@H](Cc1ccccc1)C(=O)O (stereo not given in full)	52
CC1COCC(C)N1C1=C(Cl)C(=O)c2ccccc2C1=O (stereo not given)	38
CCOc1ccc(S(=O)(=O)Nc2cc(SCC(=O)O)c(O)c3ccccc23)cc1	60
CCc1nc2sc3c(=O)[nH]cnc3c2c2c1CSC(C)(C)C2	37
Cc1ccc(S(=O)(=O)/N=C2\C=C(Nc3cccc(C(=O)O)c3)C(=O)c3ccccc32)cc1	45
O=S(=O)(O)c1ccc(O)c2cc(Nc3ccccc3)ccc12	65
Cc1ccc(S(=O)(=O)/N=C2/C=C(Sc3ncn[nH]3)C(=O)c3ccccc32)cc1	69
CCOC(=O)C1=C(Cc2ccc(F)cc2)C(=O)c2ccccc2C1=O	73
Cn1nccc1C(=O)N1CCN(c2cccc(Cl)c2)CC1	39
O=C(O)c1cccc(-c2ccc(/C=c3/sc4nc5ccccc5n4c3=O)o2)c1	48
C=CC1=C(C(=O)O)N2C(=O)C(NC(=O)Cc3ccccc3)C2SC1 (stereo not given)	40
C=CCNC(=S)N/N=C(\C)c1ccccn1	-44*
CC(=NNC(=S)N1CC2CCC(CC2)C1)c1ccncn1	-54*
CC(=NNC(=S)Nc1cccc(Cl)c1)c1ccccn1	-46*
